High-throughput results deposited in PubChem BioAssay by several laboratories.
DTT redox prof: compounds producing H2O2 with reducing agent – biochemical, NIH compound library profiling, artefact control for MLSCN library redox annotation, primary screen; DTT-dependent redox cycling H2O2, phenol red/HRP absorbance; 100% = 100 µM peroxide control, 0% = buffer; activation, % at 10 µM; 200,000 compounds, 0.03% hits; AID 878;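 active means activation of at least 50% relative to the plate's high and low controls in the primary single-dose screen; inactive means activation below 50%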;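 further: compound incubated with DTT at 0.8 mM final as the reducing agent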
Mdm2 ligase inh: Mdm2 E3 ligase (human) inhibition; Q00987; cell-based MDM2 ubiquitination luciferase reporter, 2 h; 0 = plate control, 100 = twice control, blank-subtracted; signal enhancement, % at 5 µM; 210,000 compounds, 0.11% hits; AID 1230;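 active means signal enhancement of 30% or more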;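 further: luminescence tracks abundance of the self-degrading MDM2-luciferase fusion protein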
Target sequence (Q00987 whole entry, looked up, the tested form may be a part): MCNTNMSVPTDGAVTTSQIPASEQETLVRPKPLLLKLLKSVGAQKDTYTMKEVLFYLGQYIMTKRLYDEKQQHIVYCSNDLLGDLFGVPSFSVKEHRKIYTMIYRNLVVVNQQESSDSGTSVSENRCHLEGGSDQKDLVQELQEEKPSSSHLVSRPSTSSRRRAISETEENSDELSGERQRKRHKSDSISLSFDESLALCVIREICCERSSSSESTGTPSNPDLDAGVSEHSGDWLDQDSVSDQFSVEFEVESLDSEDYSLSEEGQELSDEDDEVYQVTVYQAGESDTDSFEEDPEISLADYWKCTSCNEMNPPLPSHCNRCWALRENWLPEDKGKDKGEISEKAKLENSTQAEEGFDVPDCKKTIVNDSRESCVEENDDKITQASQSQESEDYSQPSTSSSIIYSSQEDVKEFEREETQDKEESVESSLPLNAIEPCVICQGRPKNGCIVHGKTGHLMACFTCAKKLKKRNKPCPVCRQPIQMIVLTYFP
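Test system: mammalian cells stably expressing self-ubiquitinating, self-degrading MDM2 E3–luciferase fusion; Amount: 2000 cells in each well; Medium: DMEM; Schedule: 4 h settle plus 2 h compound, 37 °C; Technique: SteadyLite luciferase luminescence after 15 min room-temperature reagent incubation; Benchmarks: plate control and blank wells.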
p97 ATPase inh: inhibitors of human p97 ATPase. recombinant p97 ATPase, Kinase-Glo ATP luminescence, 3 h. inhibition, % at 8 µM. 220,000 compounds, 0.42% hits; in the data active means inhibition above about 15%
PKD1 kinase inh: blocks activity of human protein kinase D1; Q15139; inhibition, % (concentration not given with the values); AID 797; 200,000 compounds, 0.056% hits; PKD1 kinase fluorescence polarization assay; in the data active means inhibition above about 50%
KCC2 mod: modulators of human KCC2 chloride dependent transport; Q9H2X9; KCC2 cells, thallium flux FluoZin-2 fluorescence; B-score of Tl+ flux slope (higher = more flux/activation; lower = inhibition) at 10 µM; 190,000 compounds, 2.2% hits;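 active means thallium flux slope and its plate-corrected score both differing from the plate sample mean at a set confidence after two filtering rounds, in either direction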;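 further: slope of fluorescence scaled to starting intensity during 10 to 20 s after thallium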
ROMK primary: modulators of human ROMK potassium channel; Tet-inducible ROMK, thallium flux fluorescence; actives lie on both sides; B-score at 10 µM; 130,000 compounds, 2% hits; AID 1918;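 active means signal ratio slope over the read window, or its plate-corrected B-score, at least 3 SD from the plate mean, either direction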;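 further: B-score of the F/F0 ratio slope over 7 to 12 s after thallium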
KCC2 secondary: KCC2 (human) modulation, secondary assay; shares compounds with KCC2 mod; normalised thallium flux (F/F0 slope) at 10 µM; HEK293-KCC2, thallium flux, FluoZin2 fluorescence; hits give high values; 3,700 compounds, 15% hits;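 active means thallium flux slope above the same plate's solvent-only control mean plus 3 SD; inconclusive means the two replicate wells disagree; inactive means no significant difference from solvent-only control wells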
KCC2 bumet counter: bumetanide-insensitive thallium flux in KCC2 cells with ouabain, counter-screen; shares compounds with KCC2 mod; HEK293-KCC2 + bumetanide/ouabain, thallium flux FluoZin2; hits give high values; normalized thallium flux at 10 µM; 3,700 compounds, 49% hits; AID 1714;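 active means thallium entry rate above the same plate's blocked-transporter control wells by more than 3 SD; inconclusive means the two repeat wells disagree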;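 further: raw slope of fluorescence over initial fluorescence between 10 and 20 s after thallium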
KCC2 sec2: KCC2 (human) modulation, second secondary assay; normalized thallium flux at 10 µM; 3,700 compounds, 23% hits; shares compounds with KCC2 mod; HEK293-KCC2, thallium flux FluoZin2 fluorescence; actives lie on both sides; F/F0 rise rate, 10–20 s post-thallium;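 active means thallium flux slope more than 3 SD above or below the plate's solvent-only control mean, mostly below; inconclusive means the two repeat wells disagreed; inactive means no significant shift from solvent-only controls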
HEK293 Tl flux: parental HEK flux effect, counter-screen | 3,700 compounds, 46% hits | HEK293 parental cells, thallium flux FluoZin2, ouabain; baseline-ratio fluorescence slope, 10–20 s after thallium | thallium flux rate (normalised fluorescence) at 10 µM | shares compounds with KCC2 mod | AID 1716;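 active means thallium flux rate significantly above the same plate's solvent-only control wells, beyond their mean plus 3 SD; inconclusive means the two replicate wells gave conflicting results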
KCC2 ouabain: KCC2 (human) modulation, ouabain retest; shares compounds with KCC2 mod; HEK293-KCC2, thallium flux FluoZin2 fluorescence; bidirectional: low = inhibitor, high = activator; raw Tl+ flux slope (below DMSO = inhibition, above = activation) at 10 µM; 3,700 compounds, 48% hits; AID 1717;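 active means thallium flux slope beyond 3 SD from same-plate DMSO control mean in most replicates, usually higher, sometimes lower; inconclusive means repeat tests gave conflicting results; inactive means no significant difference from controls in most replicates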;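 further: slope of initial-normalized fluorescence between seconds 10 and 20 after thallium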
HEK counter2: parental HEK flux effect, counter-screen 2. shares compounds with KCC2 mod. HEK293 parental, thallium flux FluoZin-2 fluorescence slope. thallium flux slope at 10 µM. 3,700 compounds, 33% hits. AID 1718;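 active means thallium flux slope above the same plate's solvent-control mean plus 3 SD in both duplicate wells; inconclusive means duplicate wells that disagreed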;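 further: run without ouabain in cells lacking the KCC2 cotransporter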
Of the large screens only hits and unclear results are named; the others gave an inactive call (follow-up assays come after a bar, where shown). The list is not random: actives were taken first. Their share in the collection is about 3.4%.

Cc1cc(NC(=O)CSc2n[nH]c(-c3cccs3)n2)no1	none (no result: ROMK primary)
Cc1cc(Cl)ccc1OCC(=O)NNC(=O)c1cnccn1	KCC2 mod 9.5 | KCC2 secondary inactive | KCC2 bumet counter 0.015 | KCC2 sec2 inactive | HEK293 Tl flux 0.015 | KCC2 ouabain inconclusive | HEK counter2 0.013
C/C(=N\NC(=S)Nc1ccc(C)cc1)c1cccc(N)c1	KCC2 mod 9.4 | KCC2 secondary 0.018 | KCC2 bumet counter 0.053 | KCC2 sec2 inactive | HEK293 Tl flux 0.063 | KCC2 ouabain 0.048 | HEK counter2 0.017
CN1C(=S)SC(C)(C)C1NO (centres undefined)	KCC2 mod -4.7 | KCC2 secondary inactive | KCC2 bumet counter inactive | KCC2 sec2 inactive | HEK293 Tl flux inactive | KCC2 ouabain inactive | HEK counter2 inactive
Cc1[nH]c2ccccc2c1C(=O)COC(=O)c1ccc[n+]([O-])c1	none (no result: DTT redox prof, PKD1 kinase inh, ROMK primary)
Cc1cccc(C)c1NC1=NC(=S)N(c2ccccc2)C12CCOC(C)(C)C2 (centres undefined)	none
O=C(NNC(=O)c1oc2ccccc2c1-n1cccc1)c1ccco1	none (no result: KCC2 mod) | KCC2 secondary inactive | KCC2 bumet counter 0.024 | KCC2 sec2 0.04 | HEK293 Tl flux 0.019 | KCC2 ouabain 0.03 | HEK counter2 0.019
O=C(/C=C/c1ccco1)Nc1cccc2cccnc12	none (no result: ROMK primary)
O=C(NC(=S)Nc1ccc(Cl)cc1)c1ccccc1	KCC2 mod 76 (no result: DTT redox prof, PKD1 kinase inh, ROMK primary) | KCC2 secondary 0.016 | KCC2 bumet counter 0.052 | KCC2 sec2 inactive | HEK293 Tl flux inconclusive | KCC2 ouabain 0.046 | HEK counter2 0.023
CC(C)c1ccc(OCC(=O)NNC(=O)c2cnccn2)cc1	KCC2 mod 5.7 (no result: DTT redox prof, PKD1 kinase inh, ROMK primary) | KCC2 secondary inactive | KCC2 bumet counter 0.011 | KCC2 sec2 inactive | HEK293 Tl flux 0.012 | KCC2 ouabain 0.024 | HEK counter2 0.015
CCCCCn1c(N2CCC(Cc3ccccc3)CC2)nc2c1c(=O)[nH]c(=O)n2C	KCC2 mod -5.5 (no result: Mdm2 ligase inh, ROMK primary) | KCC2 secondary inactive | KCC2 bumet counter inactive | KCC2 sec2 inactive | HEK293 Tl flux inactive | KCC2 ouabain inactive | HEK counter2 inactive
COc1cccc(-c2nc(CCl)cs2)c1OC	none
O=S(=O)(CCOc1ccccc1)c1nc2ccccc2[nH]1	none (no result: KCC2 mod, ROMK primary) | KCC2 secondary inactive | KCC2 bumet counter inactive | KCC2 sec2 inactive | HEK293 Tl flux inactive | KCC2 ouabain inactive | HEK counter2 inactive
CCc1c(-c2n[nH]c(=S)n2Cc2ccccc2)csc1C	KCC2 mod 14 (no result: ROMK primary) | KCC2 secondary inconclusive | KCC2 bumet counter 0.066 | KCC2 sec2 inactive | HEK293 Tl flux 0.017 | KCC2 ouabain 0.035 | HEK counter2 0.011
O=C(NC(=S)Nc1ccccc1)c1cncc(C#Cc2ccccc2)c1	KCC2 mod 24 (no result: DTT redox prof, PKD1 kinase inh) | KCC2 secondary inconclusive | KCC2 bumet counter 0.023 | KCC2 sec2 inactive | HEK293 Tl flux 0.01 | KCC2 ouabain 0.039 | HEK counter2 inconclusive
COc1cc(/C=C2\SC(=S)N(NS(=O)(=O)c3ccc(C)cc3)C2=O)ccc1O	KCC2 mod -4.9 (no result: DTT redox prof, PKD1 kinase inh, ROMK primary) | KCC2 secondary inactive | KCC2 bumet counter -0.0052 | KCC2 sec2 0.018 | HEK293 Tl flux 0.0044 | KCC2 ouabain 0.0057 | HEK counter2 inconclusive
O=C(CSc1nnnn1-c1ccccc1)CSc1nnnn1-c1ccccc1	none (no result: KCC2 mod, ROMK primary) | KCC2 secondary inactive | KCC2 bumet counter inactive | KCC2 sec2 inactive | HEK293 Tl flux inconclusive | KCC2 ouabain 0.026 | HEK counter2 inactive
O=C(Cn1cnc2ccccc2c1=O)Nc1nnc(SCc2ccccc2)s1	none (no result: KCC2 mod) | KCC2 secondary inactive | KCC2 bumet counter inactive | KCC2 sec2 inactive | HEK293 Tl flux 0.009 | KCC2 ouabain inactive | HEK counter2 inconclusive
CSc1cccc(NC(=O)C2CCCN(S(=O)(=O)c3ccc(F)cc3)C2)c1 (centres undefined)	none
Cc1nn(Cc2ccccc2)c2c1C(c1ccncc1)C(C#N)=C(N)O2 (centres undefined)	none (no result: DTT redox prof, p97 ATPase inh, PKD1 kinase inh, KCC2 mod, ROMK primary)
COC(=O)c1c(N)sc(Cc2ccccc2)c1C	none (no result: ROMK primary)
COC(=O)CCN1CCN(S(=O)(=O)c2cccc(Br)c2)CC1	none
C/C(=N/NC(=O)c1cccs1)c1ccco1	KCC2 mod 4.7 (no result: ROMK primary) | KCC2 secondary inactive | KCC2 bumet counter 0.015 | KCC2 sec2 inactive | HEK293 Tl flux inconclusive | KCC2 ouabain inconclusive | HEK counter2 0.011
CCN(CC)Cc1c(O)ccc2occ(C(=O)c3ccc(OC)cc3)c12	none
CC1(C)CC(=O)C(C(=O)CCCCC(=O)C2C(=O)CC(C)(C)CC2=O)C(=O)C1	KCC2 mod 4.4 | KCC2 secondary inactive | KCC2 bumet counter inactive | KCC2 sec2 inactive | HEK293 Tl flux inactive | KCC2 ouabain inactive | HEK counter2 inactive
Cc1c(-n2cc(C(=O)c3cc(Cl)ccc3O)cc(C#N)c2=O)c(=O)n(-c2ccccc2)n1C	none (no result: ROMK primary)
CC(=O)c1cccc(NC(=S)NC(=O)c2ccccc2)c1	KCC2 mod 4.5 | KCC2 secondary inactive | KCC2 bumet counter 0.02 | KCC2 sec2 inactive | HEK293 Tl flux 0.018 | KCC2 ouabain inconclusive | HEK counter2 0.016
CCNC(=S)N/N=C(\C)c1ccco1	none
COc1ccc(/C=N/Nc2ccc(C(=O)O)cc2)cc1Br	none
Cc1ccc(C)c(NC(=O)c2cccc(Oc3ccc([N+](=O)[O-])cc3Cl)c2)c1	none (no result: ROMK primary)
Cn1c(C(=O)NCCN2CCN(c3ccccc3F)CC2)cc2c(=O)n(C)c3ccccc3c21	KCC2 mod -4.7 (no result: ROMK primary) | KCC2 secondary inactive | KCC2 bumet counter inactive | KCC2 sec2 0.022 | HEK293 Tl flux inactive | KCC2 ouabain inconclusive | HEK counter2 inactive
COC(=O)c1cc(Br)ccc1NC(=O)Nc1ccccc1	none (no result: ROMK primary)
CCCCOc1cccc(NC(=O)CSc2nncn2C)c1	none
